Measurements published in ChEMBL document CHEMBL1649119, “Daptomycin pharmacokinetics in adult oncology patients with neutropenic fever” (Antimicrob Agents Chemother, 2009).

Assays:
[1] = Volume of distribution at steady state in young healthy human at 4 mg/kg, iv administered as single dose 30 mins infusion; format: ADME, organism-based; design: dose 4 mg/kg, route intravenous; conditions: in vivo, read-out: Vdss
[2] = Plasma concentration in old healthy human at 4 mg/kg, iv administered as single dose 30 mins infusion measured after 24 hrs; format: ADME, organism-based; design: dose 4 mg/kg, route intravenous
Homo sapiens [3] = experiment: AUC (0 to infinity) in healthy human subjects at 6 mg/kg, iv administered as 30 mins infusion every 24 hrs measured on day 1; format: ADME, organism-based, Plasma; design: time infinity, dose 6 mg/kg, route intravenous; conditions: in vivo
[4] = Cmax in healthy human at 4 mg/kg, iv administered as 30 mins infusion every 24 hrs measured on day 1; format: ADME, organism-based; design: dose 4 mg/kg, route intravenous; conditions: in vivo
[5] = AUC (0 to infinity) in moderately obese adult human at 4 mg/kg, iv administered as single dose 30 mins infusion; format: ADME, organism-based; design: time infinity, dose 4 mg/kg, route intravenous; conditions: plasma
[6] = Unbound fraction in healthy human plasma at 4 mg/kg, iv administered as 30 mins infusion every 24 hrs measured on day 7; format: ADME, organism-based; design: dose 4 mg/kg, route intravenous
[7] = Drug excretion in moderately obese adult human urine assessed as unchanged drug at 4 mg/kg, iv administered as single dose 30 mins infusion; format: ADME, organism-based; design: dose 4 mg/kg, route intravenous; conditions: read-out: Drug uptake
[8] = AUC (0 to infinity) in healthy human at 8 mg/kg, iv administered as 30 mins infusion every 24 hrs measured on day 1; format: ADME, organism-based; design: time infinity, dose 8 mg/kg, route intravenous; conditions: plasma
[9] = Apparent volume of distribution during terminal phase in healthy human subjects at 10 mg/kg, iv administered as 30 mins infusion every 24 hrs measured on day 14; format: ADME, organism-based; design: dose 10 mg/kg, route intravenous; conditions: in vivo
[10] = Volume of distribution at steady state in nonobese adult human at 4 mg/kg, iv administered as single dose 30 mins infusion; format: ADME, organism-based; design: dose 4 mg/kg, route intravenous; conditions: in vivo, read-out: Vdss
[11] = Half life in healthy adult human at 6 mg/kg, iv administered as single dose 30 mins infusion; format: ADME, organism-based; design: dose 6 mg/kg, route intravenous; conditions: in vivo
[12] = Clearance in healthy adult human at 6 mg/kg, iv administered as single dose 30 mins infusion; format: ADME, organism-based; design: dose 6 mg/kg, route intravenous; conditions: in vivo
[13] = Clearance in healthy human subjects at 10 mg/kg, iv administered as 30 mins infusion every 24 hrs measured on day 4; format: ADME, organism-based; design: dose 10 mg/kg, route intravenous; conditions: in vivo
Homo sapiens [14] = experiment: Unbound clearance in healthy human at 6 mg/kg, iv administered as 30 mins infusion every 24 hrs measured on day 7; format: ADME, organism-based; design: dose 6 mg/kg, route intravenous; conditions: in vivo
[15] = Cmax in healthy human subjects at 8 mg/kg, iv administered as 30 mins infusion every 24 hrs measured on day 4; format: ADME, organism-based; design: dose 8 mg/kg, route intravenous; conditions: in vivo
[16] = Cmax in healthy human at 6 mg/kg, iv administered as 30 mins infusion every 24 hrs measured on day 1; format: ADME, organism-based; design: dose 6 mg/kg, route intravenous; conditions: in vivo
[17] = Unbound fraction in healthy human plasma at 8 mg/kg, iv administered as 30 mins infusion every 24 hrs measured on day 14; format: ADME, organism-based; design: dose 8 mg/kg, route intravenous
[18] = Apparent volume of distribution during terminal phase in healthy human at 8 mg/kg, iv administered as 30 mins infusion every 24 hrs measured on day 7; format: ADME, organism-based; design: dose 8 mg/kg, route intravenous; conditions: in vivo
[19] = Renal clearance in morbidly obese adult human at 4 mg/kg, iv administered as single dose 30 mins infusion; format: ADME, organism-based, Kidney; design: dose 4 mg/kg, route intravenous; conditions: in vivo, read-out: CL_renal (converted)
[20] = Half life in adult human with hepatic impairment at 6 mg/kg, iv administered as single dose 30 mins infusion; format: ADME, organism-based; design: dose 6 mg/kg, route intravenous; conditions: in vivo
[21] = Clearance in adult human subjects at 6 mg/kg, iv administered as single dose 30 mins infusion; format: ADME, organism-based; design: dose 6 mg/kg, route intravenous; conditions: in vivo
[22] = Tmax in cancer patient with neutropenic fever at 6 mg/kg, iv administered as 30 mins infusion every 24 hrs; format: ADME, organism-based; design: dose 6 mg/kg, route intravenous; conditions: human, in vivo
Method in brief: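 29 adult oncology patients with neutropenic fever received 6 mg/kg (total body weight) daptomycin as a 30-min IV infusion every 24 h. Plasma was sampled predose, at end of infusion, and 0.5, 1, 2, 4, 8, 12 and 24 h after infusion start. Total drug was measured by validated HPLC (linear 1–100 μg/ml, detection limit 1 μg/ml). Tmax was the observed value, analysed noncompartmentally.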

[23] = Mean residence time in healthy human at 4 mg/kg, iv administered as single dose 30 mins infusion; format: ADME, organism-based; design: dose 4 mg/kg, route intravenous; conditions: in vivo
[24] = Clearance in nonobese adult human at 4 mg/kg, iv administered as single dose 30 mins infusion; format: ADME, organism-based; design: dose 4 mg/kg, route intravenous; conditions: in vivo
[25] = Half life in healthy human subjects at 6 mg/kg, iv administered as 30 mins infusion every 24 hrs measured on day 1; format: ADME, organism-based; design: dose 6 mg/kg, route intravenous; conditions: in vivo
[26] = AUC (0 to infinity) in healthy human subjects at 10 mg/kg, iv administered as 30 mins infusion every 24 hrs measured on day 4; format: ADME, organism-based; design: time infinity, dose 10 mg/kg, route intravenous; conditions: plasma
Homo sapiens [27] = experiment: Apparent volume of distribution in healthy human at 4 mg/kg, iv administered as single dose 30 mins infusion; format: ADME, organism-based; design: dose 4 mg/kg, route intravenous; conditions: in vivo, 0.5 h
[28] = Drug excretion in nonobese adult human urine assessed as unchanged drug at 4 mg/kg, iv administered as single dose 30 mins infusion; format: ADME, organism-based; design: dose 4 mg/kg, route intravenous; conditions: read-out: Drug uptake
[29] = Half life in moderately obese adult human at 4 mg/kg, iv administered as single dose 30 mins infusion; format: ADME, organism-based; design: dose 4 mg/kg, route intravenous; conditions: in vivo
[30] = AUC (0 to infinity) in healthy human subjects at 8 mg/kg, iv administered as 30 mins infusion every 24 hrs measured on day 4; format: ADME, organism-based; design: dose 8 mg/kg, route intravenous, time infinity; conditions: plasma
[31] = Clearance in cancer patient with neutropenic fever at 6 mg/kg, iv administered as 30 mins infusion every 24 hrs; format: ADME, organism-based; design: dose 6 mg/kg, route intravenous; conditions: human, in vivo
Method in brief: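 29 adult oncology patients with neutropenic fever received 6 mg/kg (total body weight) as a 30-min IV infusion every 24 h. Plasma was sampled predose, at the end of infusion, and at 0.5, 1, 2, 4, 8, 12 and 24 h. Total drug was measured by validated HPLC (linear 1–100 μg/ml). Noncompartmental clearance = dose/AUC0-∞, with AUC from trapezoids plus last concentration/λz. Mean ± SD.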

[32] = Clearance in healthy human at 4 mg/kg, iv administered as 30 mins infusion every 24 hrs measured on day 7; format: ADME, organism-based; design: dose 4 mg/kg, route intravenous; conditions: in vivo
Homo sapiens [33] = experiment: Unbound clearance in healthy human at 6 mg/kg, iv administered as 30 mins infusion every 24 hrs measured on day 1; format: ADME, organism-based; design: dose 6 mg/kg, route intravenous; conditions: in vivo
[34] = Apparent volume of distribution in young healthy human at 4 mg/kg, iv administered as single dose 30 mins infusion; format: ADME, organism-based; design: dose 4 mg/kg, route intravenous; conditions: in vivo
[35] = Half life in healthy human subjects at 6 mg/kg, iv administered as 30 mins infusion every 24 hrs measured on day 4; format: ADME, organism-based; design: dose 6 mg/kg, route intravenous; conditions: in vivo
[36] = AUC ( 0 to infinity) in cancer patient with neutropenic fever at 6 mg/kg, iv administered as 30 mins infusion every 24 hrs; format: ADME, organism-based; design: time infinity, dose 6 mg/kg, route intravenous; conditions: human, plasma
Method in brief: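 Adult oncology patients with neutropenic fever (n = 29) received 6 mg/kg by total body weight as a 30-min IV infusion. Plasma was sampled predose, at end of infusion, and at 0.5, 1, 2, 4, 8, 12 and 24 h. Total drug was measured by validated HPLC (linear 1–100 μg/ml). Noncompartmental analysis: AUC0-24 by linear trapezoidal rule, plus last concentration/λz. Mean ± SD.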

Homo sapiens [37] = experiment: Cmax in healthy human subjects at 6 mg/kg, iv administered as 30 mins infusion every 24 hrs measured on day 4; format: ADME, organism-based; design: dose 6 mg/kg, route intravenous; conditions: in vivo
[38] = Clearance in morbidly obese adult human at 4 mg/kg, iv administered as single dose 30 mins infusion; format: ADME, organism-based; design: dose 4 mg/kg, route intravenous; conditions: in vivo
[39] = Half life in healthy human subjects at 12 mg/kg, iv administered as 30 mins infusion every 24 hrs measured on day 14; format: ADME, organism-based; design: dose 12 mg/kg, route intravenous; conditions: in vivo
[40] = Unbound fraction in healthy human plasma at 6 mg/kg, iv administered as 30 mins infusion every 24 hrs measured on day 7; format: ADME, organism-based; design: dose 6 mg/kg, route intravenous

CCCCCCCCCC(=O)N[C@@H](Cc1c[nH]c2ccccc12)C(=O)N[C@H](CC(N)=O)C(=O)N[C@@H](CC(=O)O)C(=O)N[C@@H]1C(=O)NCC(=O)N[C@@H](CCCN)C(=O)N[C@@H](CC(=O)O)C(=O)N[C@H](C)C(=O)N[C@@H](CC(=O)O)C(=O)NCC(=O)N[C@H](CO)C(=O)N[C@@H]([C@H](C)CC(=O)O)C(=O)N[C@@H](CC(=O)c2ccccc2N)C(=O)O[C@@H]1C
Vd [1]: 0.14 L/kg | concentration at 24 h [2]: 6.38 µg/mL | AUC (Homo sapiens [3]): 729.8 µg·h/mL | Cmax [4]: 54.6 µg/mL | AUC(0-inf) [5]: 421 µg·h/mL | fraction unbound at 7 day [6]: 0.08 | dose excreted at 0.5 h [7]: 51.8% | AUC(0-inf) [8]: 1130 µg·h/mL | Vd [9]: 0.0858 L/kg | Vd [10]: 0.13 L/kg | half-life [11]: 8.06 h | clearance [12]: 0.171 mL/min/kg | clearance [13]: 0.147 mL/min/kg | CL (Homo sapiens [14]): 0.997 mL/min/kg | Cmax [15]: 123 µg/mL | Cmax [16]: 86.4 µg/mL | fraction unbound at 14 day [17]: 0.09 | Vd [18]: 0.092 L/kg | CL renal at 0.5 h [19]: 0.134 mL/min/kg | half-life [20]: 8.97 h | clearance [21]: 0.109 mL/min/kg | Tmax [22]: 0.6 h | MRT [23]: 10.9 h | clearance [24]: 0.245 mL/min/kg | half-life [25]: 7.5 h | AUC(0-inf) [26]: 1040 µg·h/mL | Vd (Homo sapiens [27]): 6350 mL | dose excreted at 0.5 h [28]: 52.3% | half-life [29]: 7.34 h | AUC(0-inf) [30]: 858 µg·h/mL | clearance [31]: 0.259 mL/min/kg | clearance [32]: 0.138 mL/min/kg | CL (Homo sapiens [33]): 0.992 mL/min/kg | Vd [34]: 0.15 L/kg | half-life [35]: 7.9 h | AUC(0-inf) [36]: 427 µg·h/mL | Cmax (Homo sapiens [37]): 93.9 µg/mL | clearance [38]: 0.13 mL/min/kg | half-life [39]: 7.9 h | fraction unbound at 7 day [40]: 0.08
